Results published in ChEMBL document CHEMBL1926614, “Substituted thiazoles V. synthesis and antitumor activity of novel thiazolo[2,3-b]quinazoline and pyrido[4,3-d]thiazolo[3,2-a]pyrimidine analogues” (2012).

Legend:
Type in all cases: functional
[1] = Cytotoxicity against human CNS cancer cells after 48 hrs by coulter counting; settings: Cancer cell lines
Method in brief: (§1)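 NCI 60-cell-line panel covering nine tumour subpanels, tested over a 5-log dose range. Compounds were dissolved in DMSO and diluted in phosphate-buffered saline to a final DMSO below 1%. Wells held 6 × 10⁴ cells/ml and were run in duplicate. Controls contained PBS and DMSO at matching dilutions. Incubation was at 37 °C in humidified 5% CO₂. GI₅₀, TGI and LC₅₀ were reported.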

[2] = Cytotoxicity against human melanoma cells after 48 hrs by coulter counting; settings: Melanoma cell; method in brief: as §1
[3] = Cytotoxicity against human renal cancer cells after 48 hrs by coulter counting; settings: Cancer cell lines; method in brief: as §1
[4] = Cytotoxicity against human ovarian cancer cells after 48 hrs by coulter counting; settings: Cancer cell lines; method in brief: as §1
[5] = Cytotoxicity against human prostate cancer cells after 48 hrs by coulter counting; settings: Cancer cell lines; method in brief: as §1
[6] = Cytotoxicity against human breast cancer cells after 48 hrs by coulter counting; settings: Cancer cell lines; method in brief: as §1
NSCLC = test: Cytotoxicity against human NSCLC cells after 48 hrs by coulter counting; method in brief: as §1
[7] = Cytotoxicity against human leukemia cells after 48 hrs by coulter counting; settings: Leukemia cell; method in brief: as §1
[8] = Cytotoxicity against human colon cancer cells after 48 hrs by coulter counting; settings: Cancer cell lines; method in brief: as §1
UACC-257 = test: Growth inhibition of human UACC257 cells at 10 uM after 48 hrs by coulter counting; settings: UACC-257, 48 h, read-out: GI
Method in brief: (§2)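 Single-dose screen in the NCI 60 human tumor cell line panel (nine subpanels). Compounds dissolved in DMSO and diluted in phosphate buffered saline, keeping final DMSO below 1%. Added in duplicate wells to cells at 6 × 10⁴ cells/ml. Controls held PBS and DMSO at matching dilutions. Incubated at 37 °C, humidified, 5% CO₂. Reported as percent growth of treated cells.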

UACC-62 = test: Growth inhibition of human UACC62 cells at 10 uM after 48 hrs by coulter counting; settings: UACC-62, 48 h, read-out: GI; method in brief: as §2
CCRF-CEM = test: Growth inhibition of human CCRF-CEM cells at 10 uM after 48 hrs by coulter counting; settings: read-out: GI
Method in brief: (§3)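 Single-dose primary screen across the full NCI 60-cell-line panel. Stocks were made in DMSO and diluted in PBS to a final DMSO below 1%. Cultures at 6 × 10⁴ cells/ml were run in duplicate wells alongside PBS/DMSO vehicle controls at 37 °C in humidified 5% CO₂. Data were expressed as percent growth of treated cells.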

HL-60(TB) = test: Growth inhibition of human HL-60(TB) cells at 10 uM after 48 hrs by coulter counting; settings: HL-60, 48 h, read-out: GI
Method in brief: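 Test compound was dissolved in DMSO and diluted in phosphate-buffered saline to a final DMSO level below 1%. Dilutions were plated in duplicate with cell culture at 6 × 10⁴ cells/ml. Vehicle controls held PBS and DMSO at matching dilutions. Incubation was at 37 °C, humidified, under 5% CO₂. Data were reported as percent growth of treated cells.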

K562 = test: Growth inhibition of human K562 cells at 10 uM after 48 hrs by coulter counting; settings: K562, 48 h, read-out: GI; method in brief: as §3
MOLT-4 = test: Growth inhibition of human MOLT4 cells at 10 uM after 48 hrs by coulter counting; settings: MOLT-4, 48 h, read-out: GI; method in brief: as §3
RPMI-8226 = test: Growth inhibition of human RPMI8226 cells at 10 uM after 48 hrs by coulter counting; settings: RPMI-8226, 48 h, read-out: GI; method in brief: as §3
A549 = test: Growth inhibition of human A549 cells at 10 uM after 48 hrs by coulter counting; settings: A549, 48 h, read-out: GI; method in brief: as §3
EKVX = test: Growth inhibition of human EKVX cells at 10 uM after 48 hrs by coulter counting; settings: read-out: GI; method in brief: as §3
NCI-H226 = test: Growth inhibition of human NCI-H226 cells at 10 uM after 48 hrs by coulter counting; settings: NCI-H226, 48 h, read-out: GI; method in brief: as §3
NCI-H23 = test: Growth inhibition of human NCI-H23 cells at 10 uM after 48 hrs by coulter counting; settings: NCI-H23, 48 h, read-out: GI; method in brief: as §3
[9] = Growth inhibition of human NCI-322M cells at 10 uM after 48 hrs by coulter counting; settings: read-out: GI; method in brief: as §3
NCI-H522 = test: Growth inhibition of human NCI-H522 cells at 10 uM after 48 hrs by coulter counting; settings: NCI-H522, 48 h, read-out: GI; method in brief: as §3
HCT-116 = test: Growth inhibition of human HCT116 cells at 10 uM after 48 hrs by coulter counting; settings: HCT-116, 48 h, read-out: GI; method in brief: as §3
HCC 2998 = test: Growth inhibition of human HCC2998 cells at 10 uM after 48 hrs by coulter counting; settings: HCC 2998, 48 h, read-out: GI; method in brief: as §3
HT-29 = test: Growth inhibition of human HT-29 cells at 10 uM after 48 hrs by coulter counting; settings: HT-29, 48 h, read-out: GI; method in brief: as §3
KM12 = test: Growth inhibition of human KM12 cells at 10 uM after 48 hrs by coulter counting; settings: KM12, 48 h, read-out: GI; method in brief: as §3
SF-268 = test: Growth inhibition of human SF268 cells at 10 uM after 48 hrs by coulter counting; settings: SF-268, 48 h, read-out: GI; method in brief: as §3
SF-295 = test: Growth inhibition of human SF295 cells at 10 uM after 48 hrs by coulter counting; settings: SF-295, 48 h, read-out: GI; method in brief: as §3
SNB-19 = test: Growth inhibition of human SNB19 cells at 10 uM after 48 hrs by coulter counting; settings: SNB-19, 48 h, read-out: GI; method in brief: as §3
SNB-75 = test: Growth inhibition of human SNB75 cells at 10 uM after 48 hrs by coulter counting; settings: SNB-75, 48 h, read-out: GI; method in brief: as §3
U-251 = test: Growth inhibition of human U251 cells at 10 uM after 48 hrs by coulter counting; settings: U-251, 48 h, read-out: GI; method in brief: as §2
LOX IMVI = test: Growth inhibition of human LOXIMVI cells at 10 uM after 48 hrs by coulter counting; settings: read-out: GI; method in brief: as §3
M14 = test: Growth inhibition of human M14 cells at 10 uM after 48 hrs by coulter counting; settings: M14, 48 h, read-out: GI; method in brief: as §3
MDA-MB-435 = test: Growth inhibition of human MDA-MB-435 cells at 10 uM after 48 hrs by coulter counting; settings: MDA-MB-435, 48 h, read-out: GI; method in brief: as §3
SK-MEL-2 = test: Growth inhibition of human SK-MEL-2 cells at 10 uM after 48 hrs by coulter counting; settings: SK-MEL-2, 48 h, read-out: GI; method in brief: as §3
SK-MEL-28 = test: Growth inhibition of human SK-MEL-28 cells at 10 uM after 48 hrs by coulter counting; settings: SK-MEL-28, 48 h, read-out: GI; method in brief: as §3
SK-MEL-5 = test: Growth inhibition of human SK-MEL-5 cells at 10 uM after 48 hrs by coulter counting; settings: SK-MEL-5, 48 h, read-out: GI; method in brief: as §3
IGROV-1 = test: Growth inhibition of human IGROV1 cells at 10 uM after 48 hrs by coulter counting; settings: IGROV-1, 48 h, read-out: GI; method in brief: as §3
OVCAR-4 = test: Growth inhibition of human OVCAR4 cells at 10 uM after 48 hrs by coulter counting; settings: OVCAR-4, 48 h, read-out: GI; method in brief: as §3
NCI/ADR-RES = test: Growth inhibition of human NCI/ADR-RES cells at 10 uM after 48 hrs by coulter counting; settings: read-out: GI; method in brief: as §3
A498 = test: Growth inhibition of human A498 cells at 10 uM after 48 hrs by coulter counting; settings: A498, 48 h, read-out: GI; method in brief: as §3
ACHN = test: Growth inhibition of human ACHN cells at 10 uM after 48 hrs by coulter counting; settings: read-out: GI; method in brief: as §3
CAKI-1 = test: Growth inhibition of human Caki1 cells at 10 uM after 48 hrs by coulter counting; settings: CAKI-1, 48 h, read-out: GI; method in brief: as §3
UO-31 = test: Growth inhibition of human UO31 cells at 10 uM after 48 hrs by coulter counting; settings: UO-31, 48 h, read-out: GI; method in brief: as §2
DU-145 = test: Growth inhibition of human DU145 cells at 10 uM after 48 hrs by coulter counting; settings: DU-145, 48 h, read-out: GI; method in brief: as §3
MCF7 = test: Growth inhibition of human MCF7 cells at 10 uM after 48 hrs by coulter counting; settings: MCF7, 48 h, read-out: GI; method in brief: as §3
BT-549 = test: Growth inhibition of human BT549 cells at 10 uM after 48 hrs by coulter counting; settings: BT-549, 48 h, read-out: GI; method in brief: as §3
T47D = test: Growth inhibition of human T47D cells at 10 uM after 48 hrs by coulter counting; settings: read-out: GI; method in brief: as §2
[10] = read-out: LC50 (the source's name)

SMILES: O=c1[nH]cc(F)c(=O)[nH]1 [FLUOROURACIL]
- TGI [1]: > 100 µM
- GI50 [2]: 70.6 µM
- TGI [2]: > 100 µM
- CC50 [2, 10]: > 100 µM
- GI50 [3]: 45.6 µM
- TGI [3]: > 100 µM
- GI50 [4]: 61.4 µM
- TGI [4]: > 100 µM
- CC50 [4, 10]: > 100 µM
- GI50 [5]: 22.7 µM
- TGI [5]: > 100 µM
- GI50 [6]: 76.4 µM
- TGI [6]: > 100 µM
- CC50 [6, 10]: > 100 µM
- GI50 (NSCLC): > 100 µM
- TGI (NSCLC): > 100 µM
- CC50 (NSCLC; [10]): > 100 µM
- TGI [7]: > 100 µM
- CC50 [7, 10]: > 100 µM
- GI50 [8]: 8.4 µM
- TGI [8]: > 100 µM

SMILES: COc1cc(/C=C2\CCCC3=C2N=C2SC=C(C)N2C3c2cc(OC)c(OC)c(OC)c2)cc(OC)c1OC (stereo not given)
- inhibition of growth at 10 µM (UACC-257): > 10%
- inhibition of growth at 10 µM (UACC-62): > 10%
- inhibition of growth at 10 µM (CCRF-CEM): > 10%
- inhibition of growth at 10 µM (HL-60(TB)): > 10%
- inhibition of growth at 10 µM (K562): > 10%
- inhibition of growth at 10 µM (MOLT-4): > 10%
- inhibition of growth at 10 µM (RPMI-8226): > 10%
- inhibition of growth at 10 µM (A549): > 10%
- inhibition of growth at 10 µM (EKVX): > 10%
- inhibition of growth at 10 µM (NCI-H226): > 10%
- inhibition of growth at 10 µM (NCI-H23): > 10%
- inhibition of growth at 10 µM [9]: > 10%
- inhibition of growth at 10 µM (NCI-H522): > 10%
- inhibition of growth at 10 µM (HCT-116): > 10%
- inhibition of growth at 10 µM (HCC 2998): > 10%
- inhibition of growth at 10 µM (HT-29): > 10%
- inhibition of growth at 10 µM (KM12): > 10%
- inhibition of growth at 10 µM (SF-268): > 10%
- inhibition of growth at 10 µM (SF-295): > 10%
- inhibition of growth at 10 µM (SNB-19): > 10%
- inhibition of growth at 10 µM (SNB-75): > 10%
- inhibition of growth at 10 µM (U-251): > 10%
- inhibition of growth at 10 µM (LOX IMVI): > 10%
- inhibition of growth at 10 µM (M14): > 10%
- inhibition of growth at 10 µM (MDA-MB-435): > 10%
- inhibition of growth at 10 µM (SK-MEL-2): > 10%
- inhibition of growth at 10 µM (SK-MEL-28): > 10%
- inhibition of growth at 10 µM (SK-MEL-5): > 10%
- inhibition of growth at 10 µM (IGROV-1): > 10%
- inhibition of growth at 10 µM (OVCAR-4): > 10%
- inhibition of growth at 10 µM (NCI/ADR-RES): > 10%
- inhibition of growth at 10 µM (A498): > 10%
- inhibition of growth at 10 µM (ACHN): > 10%
- inhibition of growth at 10 µM (CAKI-1): > 10%
- inhibition of growth at 10 µM (UO-31): 20%
- inhibition of growth at 10 µM (DU-145): > 10%
- inhibition of growth at 10 µM (MCF7): > 10%
- inhibition of growth at 10 µM (BT-549): > 10%
- inhibition of growth at 10 µM (T47D): > 10%
